Reference: ChEMBL document CHEMBL4152287, “Synthesis and characterization of novel classes of PDE10A inhibitors - 1H-1,3-benzodiazoles and imidazo[1,2-a]pyrimidines” (Eur J Med Chem, 2018)

What was measured:
[1] = target: High affinity cAMP-specific and IBMX-insensitive 3',5'-cyclic phosphodiesterase 8A (Homo sapiens) (UniProt O60658); test: Inhibition of recombinant full length human N-terminal GST-tagged PDE8A1 expressed in baculovirus infected Sf9 cells at 100 nM using iFl-cAMP/iFl-cGMP as substrate by mobility shift assay relative to control
Sequence of High affinity cAMP-specific and IBMX-insensitive 3',5'-cyclic phosphodiesterase 8A (Homo sapiens) (O60658 whole entry): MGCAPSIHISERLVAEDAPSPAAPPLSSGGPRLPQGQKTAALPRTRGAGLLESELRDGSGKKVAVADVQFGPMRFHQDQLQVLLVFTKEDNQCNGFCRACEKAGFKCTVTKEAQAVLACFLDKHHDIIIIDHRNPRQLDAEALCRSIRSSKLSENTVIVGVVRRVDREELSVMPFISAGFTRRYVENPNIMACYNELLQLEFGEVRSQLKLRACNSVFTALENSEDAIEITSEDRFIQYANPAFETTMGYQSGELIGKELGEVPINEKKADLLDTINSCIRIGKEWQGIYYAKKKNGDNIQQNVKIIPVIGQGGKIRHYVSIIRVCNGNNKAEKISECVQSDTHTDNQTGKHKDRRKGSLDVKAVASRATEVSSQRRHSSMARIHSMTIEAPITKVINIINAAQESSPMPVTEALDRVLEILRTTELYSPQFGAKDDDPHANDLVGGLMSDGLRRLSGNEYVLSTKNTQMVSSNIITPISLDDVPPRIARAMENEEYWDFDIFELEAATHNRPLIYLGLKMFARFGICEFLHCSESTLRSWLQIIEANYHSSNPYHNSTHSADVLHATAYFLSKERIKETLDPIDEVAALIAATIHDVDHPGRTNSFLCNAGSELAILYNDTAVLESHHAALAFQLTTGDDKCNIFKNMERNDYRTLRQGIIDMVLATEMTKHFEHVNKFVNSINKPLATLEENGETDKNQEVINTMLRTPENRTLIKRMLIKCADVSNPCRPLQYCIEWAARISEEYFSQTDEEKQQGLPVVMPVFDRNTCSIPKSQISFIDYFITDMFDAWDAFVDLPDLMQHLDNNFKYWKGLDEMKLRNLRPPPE

[2] = target: cGMP-specific 3',5'-cyclic phosphodiesterase (Homo sapiens) (UniProt O76074); test: Inhibition of PDE5A1 (unknown origin) at 100 nM using iFl-cAMP/iFl-cGMP as substrate by mobility shift assay relative to control
[3] = target: T1, cGMP-dependent 3',5'-cyclic phosphodiesterase (Rattus norvegicus) (UniProt Q01062); test: Inhibition of rat PDE2A expressed in baculovirus infected Sf9 cells at 100 nM using iFl-cAMP/iFl-cGMP as substrate by mobility shift assay relative to control
T1 sequence (whole entry): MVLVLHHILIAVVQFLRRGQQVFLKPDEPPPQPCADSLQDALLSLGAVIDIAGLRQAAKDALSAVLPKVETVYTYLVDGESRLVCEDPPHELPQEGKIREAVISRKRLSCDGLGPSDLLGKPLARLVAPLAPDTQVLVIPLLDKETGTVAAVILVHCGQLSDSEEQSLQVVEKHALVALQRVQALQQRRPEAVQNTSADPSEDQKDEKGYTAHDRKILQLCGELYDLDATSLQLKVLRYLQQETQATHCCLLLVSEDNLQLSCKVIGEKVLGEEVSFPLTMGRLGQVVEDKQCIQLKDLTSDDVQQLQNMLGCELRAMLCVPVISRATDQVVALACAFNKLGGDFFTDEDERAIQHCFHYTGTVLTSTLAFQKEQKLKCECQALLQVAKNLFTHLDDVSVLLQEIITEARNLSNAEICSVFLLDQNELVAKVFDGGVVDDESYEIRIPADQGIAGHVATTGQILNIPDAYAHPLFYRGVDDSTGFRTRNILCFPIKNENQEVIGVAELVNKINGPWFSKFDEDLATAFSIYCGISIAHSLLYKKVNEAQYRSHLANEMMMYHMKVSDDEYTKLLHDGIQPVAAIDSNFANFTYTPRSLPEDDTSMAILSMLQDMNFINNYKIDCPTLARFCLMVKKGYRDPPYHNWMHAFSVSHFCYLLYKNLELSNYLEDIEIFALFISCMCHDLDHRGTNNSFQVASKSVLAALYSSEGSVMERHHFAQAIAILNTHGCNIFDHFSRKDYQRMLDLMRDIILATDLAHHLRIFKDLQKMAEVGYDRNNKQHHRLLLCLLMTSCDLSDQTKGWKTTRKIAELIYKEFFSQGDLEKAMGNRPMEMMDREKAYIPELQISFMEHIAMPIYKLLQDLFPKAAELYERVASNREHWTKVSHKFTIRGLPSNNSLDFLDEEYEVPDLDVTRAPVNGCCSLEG

[4] = target: 3',5'-cyclic-AMP phosphodiesterase 4B (Homo sapiens) (UniProt Q07343); test: Inhibition of recombinant full length human N-terminal GST-tagged PDE4B1 expressed in baculovirus infected Sf9 cells at 100 nM using iFl-cAMP/iFl-cGMP as substrate by mobility shift assay relative to control
[5] = target: High affinity 3',5'-cyclic-AMP phosphodiesterase 7A (Homo sapiens) (UniProt Q13946); test: Inhibition of PDE7A (unknown origin) at 100 nM using iFl-cAMP/iFl-cGMP as substrate by mobility shift assay relative to control
[6] = target: T2, Dual specificity calcium/calmodulin-dependent 3',5'-cyclic nucleotide phosphodiesterase 1C (Homo sapiens, UniProt Q14123); test: Inhibition of recombinant human N-terminal GST-tagged PDE1C (2 to 634 residues) expressed in baculovirus infected Sf9 cells at 100 nM using iFl-cAMP/iFl-cGMP as substrate by mobility shift assay relative to control
T2 sequence (Q14123 whole entry, the tested form may be a part): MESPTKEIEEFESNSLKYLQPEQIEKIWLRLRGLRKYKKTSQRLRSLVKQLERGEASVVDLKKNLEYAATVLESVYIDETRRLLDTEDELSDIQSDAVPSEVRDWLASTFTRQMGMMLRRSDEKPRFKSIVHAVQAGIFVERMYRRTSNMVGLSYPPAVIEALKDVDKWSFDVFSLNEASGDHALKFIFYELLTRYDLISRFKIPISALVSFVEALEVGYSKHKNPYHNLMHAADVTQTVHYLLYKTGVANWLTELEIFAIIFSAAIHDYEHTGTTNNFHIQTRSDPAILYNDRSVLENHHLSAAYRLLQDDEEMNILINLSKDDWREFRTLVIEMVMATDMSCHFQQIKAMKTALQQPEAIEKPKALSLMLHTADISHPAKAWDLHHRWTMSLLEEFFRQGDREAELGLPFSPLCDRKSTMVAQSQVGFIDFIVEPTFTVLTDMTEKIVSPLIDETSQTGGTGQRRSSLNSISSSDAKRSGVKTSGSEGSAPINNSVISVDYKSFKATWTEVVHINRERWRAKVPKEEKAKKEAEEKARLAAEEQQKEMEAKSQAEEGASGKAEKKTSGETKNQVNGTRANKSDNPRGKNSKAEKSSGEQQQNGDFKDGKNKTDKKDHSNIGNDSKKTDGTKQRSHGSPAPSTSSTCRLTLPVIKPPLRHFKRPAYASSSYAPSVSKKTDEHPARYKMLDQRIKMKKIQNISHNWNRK

[7] = target: T3, High affinity cGMP-specific 3',5'-cyclic phosphodiesterase 9A (Homo sapiens, UniProt O76083); test: Inhibition of recombinant full length human N-terminal GST-tagged PDE9A2 expressed in baculovirus infected Sf9 cells at 100 nM using iFl-cAMP/iFl-cGMP as substrate by mobility shift assay relative to control
T3 sequence (O76083 whole entry, the tested form may be a part): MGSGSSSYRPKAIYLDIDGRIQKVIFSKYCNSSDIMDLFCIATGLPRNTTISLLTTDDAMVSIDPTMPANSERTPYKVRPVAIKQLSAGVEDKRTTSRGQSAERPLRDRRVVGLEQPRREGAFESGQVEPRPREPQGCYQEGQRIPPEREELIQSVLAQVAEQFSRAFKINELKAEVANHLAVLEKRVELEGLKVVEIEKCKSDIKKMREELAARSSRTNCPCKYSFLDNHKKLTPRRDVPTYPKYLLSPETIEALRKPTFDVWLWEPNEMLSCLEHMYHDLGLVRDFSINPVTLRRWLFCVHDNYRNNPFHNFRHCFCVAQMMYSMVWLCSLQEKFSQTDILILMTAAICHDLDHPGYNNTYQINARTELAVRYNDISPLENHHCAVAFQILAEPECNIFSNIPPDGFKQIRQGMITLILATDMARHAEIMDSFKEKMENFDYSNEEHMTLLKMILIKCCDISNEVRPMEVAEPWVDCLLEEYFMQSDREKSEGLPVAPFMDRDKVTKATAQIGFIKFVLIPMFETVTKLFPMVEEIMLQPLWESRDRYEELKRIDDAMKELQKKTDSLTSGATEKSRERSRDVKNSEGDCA

[8] = target: T4, cAMP and cAMP-inhibited cGMP 3',5'-cyclic phosphodiesterase 10A (Homo sapiens, UniProt Q9Y233); test: Inhibition of recombinant human N-terminal GST-tagged PDE10A1 ( 2 to 789 residues) expressed in baculovirus infected Sf9 cells at 100 nM using iFl-cAMP/iFl-cGMP as substrate by mobility shift assay relative to control
T4 sequence (Q9Y233 whole entry, the tested form may be a part): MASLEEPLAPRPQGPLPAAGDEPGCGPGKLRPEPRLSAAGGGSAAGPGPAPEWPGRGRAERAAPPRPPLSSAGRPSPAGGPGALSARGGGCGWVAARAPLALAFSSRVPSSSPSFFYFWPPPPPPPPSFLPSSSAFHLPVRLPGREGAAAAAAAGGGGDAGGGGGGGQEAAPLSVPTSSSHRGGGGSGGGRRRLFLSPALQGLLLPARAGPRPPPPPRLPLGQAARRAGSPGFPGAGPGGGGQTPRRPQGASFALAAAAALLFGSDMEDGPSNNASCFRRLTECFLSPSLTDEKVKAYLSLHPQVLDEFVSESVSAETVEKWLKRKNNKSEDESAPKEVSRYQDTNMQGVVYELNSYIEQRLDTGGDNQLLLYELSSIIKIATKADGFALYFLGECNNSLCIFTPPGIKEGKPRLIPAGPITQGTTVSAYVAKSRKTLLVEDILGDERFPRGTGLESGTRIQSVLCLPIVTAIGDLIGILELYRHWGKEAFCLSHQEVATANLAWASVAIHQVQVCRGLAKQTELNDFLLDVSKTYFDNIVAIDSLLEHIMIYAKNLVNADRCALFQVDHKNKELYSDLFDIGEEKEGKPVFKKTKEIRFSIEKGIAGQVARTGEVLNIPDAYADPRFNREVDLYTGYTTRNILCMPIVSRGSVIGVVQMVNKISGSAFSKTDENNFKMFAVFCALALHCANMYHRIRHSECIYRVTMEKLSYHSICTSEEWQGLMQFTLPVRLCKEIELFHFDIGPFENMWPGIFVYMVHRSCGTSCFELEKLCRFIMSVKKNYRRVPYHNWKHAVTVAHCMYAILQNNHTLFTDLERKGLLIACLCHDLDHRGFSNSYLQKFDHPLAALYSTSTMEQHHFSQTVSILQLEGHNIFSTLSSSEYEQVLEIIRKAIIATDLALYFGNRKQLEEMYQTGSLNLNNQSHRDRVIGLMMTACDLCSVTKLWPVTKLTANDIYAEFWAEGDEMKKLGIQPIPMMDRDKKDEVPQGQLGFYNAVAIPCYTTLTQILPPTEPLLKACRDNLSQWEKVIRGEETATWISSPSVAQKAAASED

[9] = target: Cone cGMP-specific 3',5'-cyclic phosphodiesterase subunit alpha' (Homo sapiens) (UniProt P51160); test: Inhibition of PDE6C (unknown origin) at 100 nM using iFl-cAMP/iFl-cGMP as substrate by mobility shift assay relative to control
Sequence of Cone cGMP-specific 3',5'-cyclic phosphodiesterase subunit alpha' (Homo sapiens) (P51160 whole entry): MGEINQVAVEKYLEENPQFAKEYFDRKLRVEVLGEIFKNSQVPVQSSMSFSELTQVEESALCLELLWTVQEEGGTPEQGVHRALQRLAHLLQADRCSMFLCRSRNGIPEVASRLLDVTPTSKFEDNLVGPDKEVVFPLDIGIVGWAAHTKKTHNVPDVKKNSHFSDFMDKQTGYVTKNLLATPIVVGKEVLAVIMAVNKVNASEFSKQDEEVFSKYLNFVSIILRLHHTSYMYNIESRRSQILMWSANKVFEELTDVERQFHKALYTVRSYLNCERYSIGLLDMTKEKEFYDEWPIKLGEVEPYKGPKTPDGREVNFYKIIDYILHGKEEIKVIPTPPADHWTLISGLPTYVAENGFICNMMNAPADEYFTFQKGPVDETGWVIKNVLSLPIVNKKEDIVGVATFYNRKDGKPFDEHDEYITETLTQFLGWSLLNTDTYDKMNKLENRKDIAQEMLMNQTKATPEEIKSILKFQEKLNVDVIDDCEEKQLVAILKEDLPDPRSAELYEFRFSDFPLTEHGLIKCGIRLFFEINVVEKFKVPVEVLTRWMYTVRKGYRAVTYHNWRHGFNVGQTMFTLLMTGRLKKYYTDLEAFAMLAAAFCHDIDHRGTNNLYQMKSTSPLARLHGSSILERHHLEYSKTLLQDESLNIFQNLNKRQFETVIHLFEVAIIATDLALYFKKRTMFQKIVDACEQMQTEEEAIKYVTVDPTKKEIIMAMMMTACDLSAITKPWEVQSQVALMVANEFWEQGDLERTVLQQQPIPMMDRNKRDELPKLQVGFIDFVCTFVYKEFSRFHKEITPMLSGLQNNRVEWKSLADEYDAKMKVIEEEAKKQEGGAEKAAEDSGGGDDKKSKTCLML

[10] = target: cGMP-inhibited 3',5'-cyclic phosphodiesterase 3B (Homo sapiens) (UniProt Q13370); test: Inhibition of recombinant human N-terminal GST-tagged PDE3B (592 to end residues) expressed in baculovirus infected Sf9 cells at 100 nM using iFl-cAMP/iFl-cGMP as substrate by mobility shift assay relative to control
[11] = target: Dual 3',5'-cyclic-AMP and -GMP phosphodiesterase 11A (Mus musculus) (UniProt P0C1Q2); test: Inhibition of recombinant mouse N-terminal GST-tagged PDE11A (2 to 933 residues) expressed in baculovirus infected Sf9 cells at 100 nM using iFl-cAMP/iFl-cGMP as substrate by mobility shift assay relative to control
Sequence of Dual 3',5'-cyclic-AMP and -GMP phosphodiesterase 11A (Mus musculus) (P0C1Q2 whole entry, the tested form may be a part): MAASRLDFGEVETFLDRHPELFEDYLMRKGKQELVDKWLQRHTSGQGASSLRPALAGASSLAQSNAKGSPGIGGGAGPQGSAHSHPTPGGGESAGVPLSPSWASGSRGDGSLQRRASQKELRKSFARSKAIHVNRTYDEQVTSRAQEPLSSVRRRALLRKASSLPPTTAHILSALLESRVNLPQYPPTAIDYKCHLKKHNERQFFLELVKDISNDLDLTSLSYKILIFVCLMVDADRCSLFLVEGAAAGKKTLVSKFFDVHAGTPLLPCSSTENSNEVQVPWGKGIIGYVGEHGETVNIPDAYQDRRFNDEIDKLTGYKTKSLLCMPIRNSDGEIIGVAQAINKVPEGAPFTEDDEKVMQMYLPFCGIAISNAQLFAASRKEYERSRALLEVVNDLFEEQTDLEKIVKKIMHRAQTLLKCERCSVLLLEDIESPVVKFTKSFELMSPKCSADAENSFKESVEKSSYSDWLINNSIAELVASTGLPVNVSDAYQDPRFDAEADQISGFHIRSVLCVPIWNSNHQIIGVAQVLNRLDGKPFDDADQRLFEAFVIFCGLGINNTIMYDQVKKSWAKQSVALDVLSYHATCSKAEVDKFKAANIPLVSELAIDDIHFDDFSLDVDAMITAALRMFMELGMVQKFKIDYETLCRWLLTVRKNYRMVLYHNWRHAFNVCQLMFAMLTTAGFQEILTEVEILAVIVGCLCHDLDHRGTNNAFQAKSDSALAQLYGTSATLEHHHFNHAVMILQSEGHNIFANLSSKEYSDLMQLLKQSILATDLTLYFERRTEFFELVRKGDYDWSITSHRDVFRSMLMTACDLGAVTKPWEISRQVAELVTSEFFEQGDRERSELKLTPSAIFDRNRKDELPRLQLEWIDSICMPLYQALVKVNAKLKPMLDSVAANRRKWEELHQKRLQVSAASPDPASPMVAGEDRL

[12] = target: T2, Dual specificity calcium/calmodulin-dependent 3',5'-cyclic nucleotide phosphodiesterase 1C; test: Inhibition of Ca2+/calmodulin-induced full-length recombinant human N-terminal GST-tagged PDE1C expressed in baculovirus infected Sf9 insect cells using cAMP as substrate pretreated for 10 mins followed by substrate addition and measured after 30 mins by kinase-Glo luminescence assay
Procedure, shortened: (§1)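 Selectivity screen run as a PDE-Glo enzymatic-activity luminescence assay, with IC50 values determined against each counter-screen PDE isoform.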

[13] = target: T3, High affinity cGMP-specific 3',5'-cyclic phosphodiesterase 9A; test: Inhibition of Ca2+/calmodulin-induced recombinant human full length N-terminal GST-tagged PDE9A2 expressed in baculovirus infected Sf9 cells using cGMP as substrate pretreated for 10 mins followed by substrate addition and measured after 60 mins by kinase-Glo luminescence assay; procedure, shortened: as §1
[14] = Intrinsic clearance in dog liver microsomes in presence of NADP/G6P/G6P dehydrogenase/MgCl2 by LC/MS analysis; type: ADME, Canis lupus familiaris, microsome; details: read-out: CLH
Procedure, shortened: (§2)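 Phase-1 liver microsomal stability assay for the named species, with intrinsic clearance reported in µl x min^-1 x mg^-1.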

[15] = Intrinsic clearance in human liver microsomes in presence of NADP/G6P/G6P dehydrogenase/MgCl2 by LC/MS analysis; type: ADME, microsome; details: read-out: CLH; procedure, shortened: as §2
[16] = target: T4, cAMP and cAMP-inhibited cGMP 3',5'-cyclic phosphodiesterase 10A; test: Inhibition of Ca2+/calmodulin-induced recombinant human full length N-terminal GST-tagged PDE10A1 expressed in baculovirus infected Sf9 cells using cAMP as substrate pretreated for 10 mins followed by substrate addition and measured after 40 mins by kinase-Glo luminescence assay; details: read-out: IC50
[17] = Intrinsic clearance in rat liver microsomes in presence of NADP/G6P/G6P dehydrogenase/MgCl2 by LC/MS analysis; type: ADME, microsome; details: read-out: CLH; procedure, shortened: as §2
[18] = Intrinsic clearance in mouse liver microsomes in presence of NADP/G6P/G6P dehydrogenase/MgCl2/metabolic phase 2 co-factor by LC/MS analysis; type: ADME, microsome; details: read-out: CLH
Procedure, shortened: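 Mouse liver microsomes incubated with both phase 1 and phase 2 co-factors, with intrinsic clearance expressed in µl x min^-1 x mg^-1.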

[19] = target: T4, cAMP and cAMP-inhibited cGMP 3',5'-cyclic phosphodiesterase 10A; test: Inhibition of PDE10 (unknown origin)
[20] = Intrinsic clearance in rat liver microsomes; type: ADME, microsome

inhibition [1]	inhibition [2]	inhibition [3]	inhibition [4]	inhibition [5]	inhibition [6]	inhibition [7]	inhibition [8]	inhibition [9]	inhibition [10]	inhibition [11]	IC50 [12]	IC50 [13]	microsomal CLint [14]	microsomal CLint [15]	IC50 [16]	microsomal CLint [17]	microsomal CLint [18]	IC50 [19]	CLH [20]	SMILES
-4%	6%	8%	3%	8%	16%	-7%	99%	-3%	-3%	8%	–	–	–	–	–	–	–	–	–	Cc1ncc(C)n2nc(-c3ccc4nc(-c5ccccc5)[nH]c4c3)nc12
-1%	6%	9%	4%	26%	5%	-3%	98%	18%	7%	9%	> 10 µM	> 10 µM	7.4 µL/min/mg	1.8 µL/min/mg	35 nM	5.6 µL/min/mg	0.6 µL/min/mg	–	–	Cc1ncc(C)n2nc(-c3ccn4cc(-c5ccccc5)nc4n3)nc12
–	–	–	–	–	–	–	–	–	–	–	–	–	16.3 µL/min/mg	11.6 µL/min/mg	–	68.9 µL/min/mg	28.9 µL/min/mg	37 nM	68.8 µL/min/mg	Cc1ncc(C)n2nc(-c3ccn4cc(-c5ccccc5)nc4c3)nc12
